For 1 compound, Activity, inhibition and viability results are on record in ChEMBL document CHEMBL4414566, “Cytotoxicity and Anti-inflammatory Properties of Apigenin-Derived Isolaxifolin” (J Nat Prod, 2019).

Data set [1] concerns RAW264.7. Description: Antiinflammatory activity in mouse RAW264.7 cells assessed as reduction in LPS-induced TNFalpha production at 0.8 to 3.1 uM preincubated with LPS for 24 hrs followed by compound addition and measured after 24 hrs by ELISA. The class given is functional, cell-based. In outline: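 Murine RAW 264.7 macrophages, 1 × 10^5/well, 4 h settling, then LPS (1.0 μg/mL) for 24 h. Medium was swapped for test solutions (0.8–3.1 μM or 2.3–9.2 μM), or DXM 254.8 μM as positive control, for another 24 h. Secreted NO was measured by Griess assay; TNF-α and IL-6 by ELISA. Run in triplicate, mean ± SD.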
On the technique in general: In an ELISA, binding on a coated surface is turned into a signal by an enzyme label.

Data set [2] has as its system RAW264.7. Description: Inhibition of nitric oxide production in mouse RAW264.7 cells at 0.8 to 3.1 uM measured after 24 hrs by griess reagent based assay. The class given is functional, cell-based. For orientation: The Griess reaction detects nitrite, a stable product of nitric oxide.
Data set [3] deals with MDA-MB-231. Description: Induction of mitochondrial membrane potential loss in human MDA-MB-231 cells incubated for 48 hrs by JC1 staining based flow cytometric analysis. Type of data set: functional, cell-based. A digest of the protocol:
(§1)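 MDA-MB-231 cells in DMEM/10% FBS exposed 48 h to 0, 8.6, 12.4 or 17.3 μM. Harvested cells stained with JC-1 for 15 min in the dark, then analysed by flow cytometry. Excitation 488 nm; green emission read at 525 nm, red at 590 nm. Output given as percent green-to-red fluorescence intensity ratio. Triplicate, mean ± SD.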
A general note: Flow cytometry measures light scatter and fluorescence of single cells or particles in a stream.

The subject of data set [4] is MDA-MB-231. Description: Induction of apoptosis in human MDA-MB-231 cells assessed as necrotic cells at 17.3 uM incubated for 48 hrs by annexin V-FITC/PI based flow cytometric analysis (Rvb= 0.74%). The class given is functional.
Data set [5] concerns MDA-MB-231. Description: Induction of apoptosis in human MDA-MB-231 cells assessed as viable cells at 17.3 uM incubated for 48 hrs by annexin V-FITC/PI based flow cytometric analysis (Rvb= 96.21%). The class given is functional. As to conditions: MDA-MB-231, 48 h, read-out: Activity.
The test system of data set [6] is MDA-MB-231. Description: Induction of apoptosis in human MDA-MB-231 cells assessed as viable cells at 12.4 uM incubated for 48 hrs by annexin V-FITC/PI based flow cytometric analysis (Rvb= 96.21%). The class given is functional. The following applies: MDA-MB-231, 48 h, read-out: Activity.
Data set [7] has as its system MDA-MB-231. Description: Induction of apoptosis in human MDA-MB-231 cells assessed as necrotic cells at 8.6 uM incubated for 48 hrs by annexin V-FITC/PI based flow cytometric analysis (Rvb= 0.74%). Type of data set: functional.
The subject of data set [8] is MDA-MB-231. Description: Induction of apoptosis in human MDA-MB-231 cells assessed as early apoptotic cells at 8.6 uM incubated for 48 hrs by annexin V-FITC/PI based flow cytometric analysis (Rvb= 0.24%). Type of data set: functional.
In data set [9] the test system is MDA-MB-231. Description: Induction of apoptosis in human MDA-MB-231 cells assessed as increase in nuclear chromatin condensation incubated for 48 hrs by Hoechst 33258 staining based fluorescence microscopic method. Type of data set: functional, cell-based. In outline:
(§2)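 MDA-MB-231 cells were grown 24 h and treated with 8.6, 12.4 or 17.3 μM for 48 h. They were then fixed 10 min, washed three times in PBS and stained 5 min with Hoechst 33258. Nuclear condensation was imaged by fluorescence microscopy (excitation 350 nm, emission 460 nm).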

For data set [10], the system named is MDA-MB-231. Description: Induction of cell cycle arrest in human MDA-MB-231 cells assessed as accumulation of cells at G2/M phase at 12.4 uM incubated for 48 hrs by PI/RNase staining based flow cytometric analysis (reference value: 10.4%). The class given is functional. In outline:
(§3)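 Cell-cycle analysis: MDA-MB-231 cells were preincubated 24 h, then treated with 8.6, 12.4 or 17.3 μM for 48 h. Cells were pelleted, fixed in 75% ethanol at −20 °C overnight, and stained with PI/RNase for 15 min in the dark at ambient temperature. About 10 000 cells per well were analyzed by flow cytometry for DNA content.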

For data set [11], the system named is MDA-MB-231. Description: Induction of cell cycle arrest in human MDA-MB-231 cells assessed as accumulation of cells at G0/G1 phase at 12.4 uM incubated for 48 hrs by PI/RNase staining based flow cytometric analysis (reference value: 50.4%). Type of data set: functional. A digest of the protocol:
as §3

The subject of data set [12] is MDA-MB-231. Description: Induction of cell cycle arrest in human MDA-MB-231 cells assessed as accumulation of cells at G2/M phase at 8.6 uM incubated for 48 hrs by PI/RNase staining based flow cytometric analysis (reference value: 10.4%). Type of data set: functional. A digest of the protocol: as §3
For data set [13], the system named is MDA-MB-231. Description: Induction of cell cycle arrest in human MDA-MB-231 cells assessed as accumulation of cells at S phase at 8.6 uM incubated for 48 hrs by PI/RNase staining based flow cytometric analysis (reference value: 39.2%). The class given is functional. A digest of the protocol: as §3
Data set [14] relates to MDA-MB-231. Description: Induction of cell cycle arrest in human MDA-MB-231 cells assessed as accumulation of cells at G0/G1 phase at 8.6 uM incubated for 48 hrs by PI/RNase staining based flow cytometric analysis (reference value: 50.4%). Type of data set: functional. A digest of the protocol: as §3
For another data set, the system named is HCT-116. Description: Antiproliferative activity against human HCT116 cells assessed as cell viability at >34.6 uM incubated for 48 hrs by methylene blue assay relative to control. The class given is functional. In outline: (§4)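 MDA-MB-231, MCF-7, HepG2 and LNCaP cells were grown in DMEM; HCT-116 and LO-2 in RPMI-1640; all with 10% FBS at 37 °C, 5% CO2. Cells seeded at 1.5 × 10^5 cells/mL and incubated overnight (~12 h), then exposed to 6.2–30.9 μM or 23.1–185.0 μM (final DMSO <0.1%) for 48 h. Read by methylene blue staining; viability = Abs treated/Abs untreated × 100%, triplicate.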

The test system of the next data set is LNCaP. Description: Antiproliferative activity against human LNCAP cells assessed as cell viability at >30.9 uM incubated for 48 hrs by methylene blue assay relative to control. The class given is functional. In outline: as §4
A further data set relates to L02. Description: Cytotoxicity against human LO2 cells assessed as reduction in cell viability at 6.2 to 30.9 uM incubated for 48 hrs by methylene blue assay. The following applies: l02, 48 h. The class given is cell-based. A digest of the protocol:
as §4

Data set [15] relates to MDA-MB-231. Description: Induction of cell cycle arrest in human MDA-MB-231 cells assessed as increase in accumulation of cells at G0/G1 phase incubated for 48 hrs by PI/RNase staining based flow cytometric analysis. Type of data set: functional. A digest of the protocol: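 Cells grown 24 h in DMEM/10% FBS at 37 °C, 5% CO2, then exposed 48 h to 8.6, 12.4 or 17.3 μM. Pelleted, fixed in 75% ethanol at −20 °C overnight, stained with PI-containing RNase 15 min in the dark at ambient temperature. About 10 000 cells per well analysed by flow cytometry. Triplicate, mean ± SD.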

The subject of data set [16] is MDA-MB-231. Description: Induction in apoptosis in human MDA-MB-231 cells assessed as apoptotic cell bodies formation at 17.3 uM incubated for 48 hrs by Hoechst 33258 staining based fluorescence microscopic method. The class given is functional. A digest of the protocol: as §2
In data set [17] the test system is MDA-MB-231. Description: Induction of mitochondrial membrane potential loss in human MDA-MB-231 cells cell population with mitochondrial membrane potential collapse by measuring green fluorescence at 8.6 uM incubated for 48 hrs by JC1 staining based flow cytometric analysis (reference value: 7.96%). The class given is functional. In outline:
as §1

In data set [18] the test system is MDA-MB-231. Description: Induction of mitochondrial membrane potential loss in human MDA-MB-231 cells assessed as cell population with intact mitochondrial membrane potential by measuring red fluorescence at 17.3 uM incubated for 48 hrs by JC1 staining based flow cytometric analysis (reference value: 92.04%). The class given is functional. A digest of the protocol:
as §1

Data set [19] has as its system MDA-MB-231. Description: Induction of mitochondrial membrane potential loss in human MDA-MB-231 cells cell population with mitochondrial membrane potential collapse by measuring green fluorescence at 17.3 uM incubated for 48 hrs by JC1 staining based flow cytometric analysis (reference value: 7.96%). The class given is functional. A digest of the protocol:
as §1

The source made the active and inactive calls. No cut-off for these calls is given here.

For the compound `CC(C)=CCc1c2c(c(O)c3c(=O)cc(-c4ccc(O)cc4)oc13)C=CC(C)(C)O2` [LAXIFOLIN], the result in the data set on RAW264.7 [1] and with MDA-MB-231 [16] was Active. Further, the inhibition entry in the data set on RAW264.7 [2] was “Active”. Further, the Activity entry in the data set on MDA-MB-231 [3] is “Dose-dependent effect”; with MDA-MB-231 [4] it was 5.57%; in the data set on MDA-MB-231 [7], 1.04%; in the data set on MDA-MB-231 [8], 0.87%; in the data set on MDA-MB-231 [9] it was “Dose-dependent effect”; in the data set on MDA-MB-231 [10] it was 11.6%. In addition, the Activity in the data set with MDA-MB-231 [11] was 60.2%; in the data set with MDA-MB-231 [12], 11%; with MDA-MB-231 [13] it was 29.5%; with MDA-MB-231 [14], 59.5%; with HCT-116, 20%; with LNCaP, 20%. In addition, the Activity entry with L02 is “Non-Toxic”; in the data set with MDA-MB-231 [15] it was “Dose-dependent effect”; in the data set with MDA-MB-231 [17] it was 16.49%; with MDA-MB-231 [18], 73.25%; with MDA-MB-231 [19], 26.75%. In the data set with MDA-MB-231 [5], the viability at 17.3 µM was determined as 68.9%. In the data set on MDA-MB-231 [6], the viability at 12.4 µM came to 85.3%.
